Values joined by “and” are separate entries in the source; they are usually repeats but may differ in a detail not shown here. Equal values may be shown once.
What was measured:
Type in all cases: functional
[1] = test system: Mus musculus; experiment: Topical Antiinflammatory activity was measured in the TPA induced mouse ear edema assay at 300 ugm/mouse.
Outline: (§1)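 Mouse ear edema induced by topical TPA at 8.8 nmol/mouse, with the test steroid applied topically to the ear.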

[2] = test system: Mus musculus; experiment: Systemic Antiinflammatory activity was measured in the TPA induced mouse ear edema assay at 300 ugm/mouse.
Outline: (§2)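 Systemic absorption was assessed by the contralateral ear assay. Ear edema was induced with TPA (8.8 nmol/mouse) and scored on the ear opposite the one receiving the topical corticoid.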

[3] = species on record: Mus musculus; experiment: Percentage systemic effect to assess the degree of absorption was measured at 200 ug/mouse.
Outline: (§3)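 Systemic effect was measured after repeated topical high-dose applications to the mouse ear. Thymic involution was read as loss of thymus weight (n = 6). Adrenal suppression was read as inhibition of the stress-induced rise in plasma cortisol (n = 6).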

[4] = test system: Mus musculus; experiment: Topical Antiinflammatory activity was measured in the TPA induced mouse ear edema assay at 50 ug/mouse.; outline: as §1
[5] = test system: Mus musculus; experiment: Topical Antiinflammatory activity was measured in the TPA induced mouse ear edema assay at 200 ug/mouse.; outline: as §1
[6] = species on record: Mus musculus; experiment: Skin thickness of mouse was measured at 300 ugm/mouse.
[7] = test system: Mus musculus; experiment: Systemic Antiinflammatory activity was measured in the TPA induced mouse ear edema assay at 50 ug/mouse; outline: as §2
[8] = test system: Mus musculus; experiment: Systemic Antiinflammatory activity was measured in the TPA induced mouse ear edema assay at 100 ug/mouse.; outline: as §2
[9] = test system: Mus musculus; experiment: Systemic Antiinflammatory activity was measured in the TPA induced mouse ear edema assay at 200 ug/mouse.; outline: as §2
[10] = species on record: Mus musculus; experiment: Atrophogenicity potency was observed in mouse at given dose at 300 ugm/mouse.
[11] = species on record: Mus musculus; experiment: Percentage systemic effect to assess the degree of absorption was measured at 100 ug/mouse.; outline: as §3
[12] = species on record: Mus musculus; experiment: Percentage systemic effect to assess the degree of absorption was measured at 50 ug/mouse; outline: as §3
[13] = test system: Mus musculus; experiment: ED100 of was measured in the TPA induced mouse ear edema assay.; outline: as §1
[14] = test system: Mus musculus; experiment: Topical Antiinflammatory activity was measured in the TPA induced mouse ear edema assay at 100 ug/mouse.; outline: as §1
[15] = species on record: Mus musculus; experiment: Skin thickness of mouse was measured at 200 ug/mouse
[16] = species on record: Mus musculus; experiment: Percentage systemic effect to assess the degree of absorption was measured 40 ugm/mouse.; outline: as §3
[17] = species on record: Mus musculus; experiment: Percentage systemic effect to assess the degree of absorption was measured at 10 ug/mouse.; outline: as §3
[18] = test system: Mus musculus; experiment: Systemic Antiinflammatory activity was measured in the TPA induced mouse ear edema assay at 40 ugm/mouse.; outline: as §2
[19] = test system: Mus musculus; experiment: Systemic Antiinflammatory activity was measured in the TPA induced mouse ear edema assay at 10 ug/mouse.; outline: as §2
[20] = test system: Mus musculus; experiment: Topical Antiinflammatory activity was measured in the TPA induced mouse ear edema assay at 10 ug/mouse.; outline: as §1
[21] = test system: Mus musculus; experiment: Topical Antiinflammatory activity was measured in the TPA induced mouse ear edema assay at 40 ugm/mouse.; outline: as §1
[22] = species on record: Mus musculus; experiment: Atrophogenicity potency was observed in mouse at 200 ug/mouse.
[23] = species on record: Mus musculus; experiment: Percentage systemic effect to assess the degree of absorption was measured at 300 ugm/mouse.; outline: as §3
[24] = species on record: Mus musculus; experiment: Percentage systemic effect to assess the degree of absorption was measured at 50 ug/mouse.; outline: as §3
[25] = test system: Mus musculus; experiment: Systemic Antiinflammatory activity was measured in the TPA induced mouse ear edema assay at 50 ug/mouse.; outline: as §2
[26] = species on record: Mus musculus; experiment: Percentage systemic effect to assess the degree of absorption was measured at 40 ugm/mouse.; outline: as §3
[27] = test system: Mus musculus; experiment: Topical Antiinflammatory activity was measured in the TPA induced mouse ear edema assay at 2.5 ug/mouse.; outline: as §1
[28] = test system: Mus musculus; experiment: Systemic Antiinflammatory activity was measured in the TPA induced mouse ear edema assay at 2.5 ug/mouse; outline: as §2
[29] = test system: Mus musculus; experiment: Systemic Antiinflammatory activity was measured in the TPA induced mouse ear edema assay at 75 ug/mouse; outline: as §2
[30] = species on record: Mus musculus; experiment: Percentage systemic effect to assess the degree of absorption was measured 25 ug/mouse; outline: as §3
[31] = species on record: Mus musculus; experiment: Skin thickness of mouse was measured at 75 ug/mouse
[32] = test system: Mus musculus; experiment: Topical Antiinflammatory activity was measured in the TPA induced mouse ear edema assay at 75 ug/mouse.; outline: as §1
[33] = test system: Mus musculus; experiment: Systemic Antiinflammatory activity was measured in the TPA induced mouse ear edema assay at 25 ug/mouse; outline: as §2
[34] = species on record: Mus musculus; experiment: Percentage systemic effect to assess the degree of absorption was measured 75 ug/mouse; outline: as §3
[35] = test system: Mus musculus; experiment: Topical Antiinflammatory activity was measured in the TPA induced mouse ear edema assay at 25 ug/mouse.; outline: as §1
[36] = species on record: Mus musculus; experiment: Atrophogenicity potency was observed in mouse at 75 ug/mouse.
[37] = species on record: Mus musculus; experiment: Percentage systemic effect to assess the degree of absorption was measured at 75 ug/mouse; outline: as §3
[38] = species on record: Mus musculus; experiment: Percentage systemic effect to assess the degree of absorption was measured at 2.5 ug/mouse; outline: as §3
[39] = species on record: Mus musculus; experiment: Skin thickness of mouse was measured at 75 ug/mouse.

SMILES: CCCC(=O)O[C@@H]1[C@H](O)[C@@]2(Br)C(CCC3=CC(=O)C=C[C@@]32C)[C@@H]2C[C@H](C)[C@](OC(=O)CC)(C(=O)COC(=O)CC)[C@@]12C (stereo partly drawn)
- Potency [1]: 68%
- Potency [2]: 0%

SMILES: CCC(=O)OCC(=O)[C@@]1(OC(=O)CC)[C@@H](C)C[C@H]2C3CCC4=CC(=O)C=C[C@]4(C)[C@@]3(Cl)[C@@H](O)[C@@H](OC(=O)CC)[C@@]21C (stereo partly drawn)
- Systemic effect [3]: 0% and 6%
- Potency [1]: 84%
- Potency [4]: 47%
- Potency [2]: 0%
- Potency [5]: 71%
- Skin thickness [6]: 16.5
- Potency [7]: 0%
- Potency [8]: 0%
- Potency [9]: 0%
- Potency [10]: 0.1%
- Systemic effect [11]: 5%
- Systemic effect [12]: 4% and 5%
- ED100 [13]: 400 µg
- Potency [14]: 53%

SMILES: CCC(=O)OCC(=O)[C@@]1(OC(=O)CC)[C@@H](C)C[C@H]2C3CCC4=CC(=O)C=C[C@]4(C)[C@@]3(Br)[C@@H](O)[C@@H](OC(=O)CC)[C@@]21C (stereo partly drawn)
- Systemic effect [3]: 2% and 0%
- Potency [1]: 96%
- Potency [4]: 36%
- Potency [2]: 0%
- Potency [5]: 70%
- Potency [7]: 0%
- Potency [8]: 0%
- Potency [9]: 0%
- Systemic effect [11]: 6%
- Systemic effect [12]: 2%
- ED100 [13]: 325 µg
- Potency [14]: 45%

SMILES: CCC(=O)OCC(=O)[C@@]1(OC(=O)CC)[C@@H](C)C[C@H]2C3CCC4=CC(=O)C=C[C@]4(C)[C@@]3(Br)[C@@H](O)[C@@H](OC(=O)c3ccco3)[C@@]21C (stereo partly drawn)
- Potency [1]: 69%
- Potency [2]: 0%

SMILES: CCC(=O)OCC(=O)[C@@]1(OC(=O)CC)[C@@H](C)C[C@H]2C3CCC4=CC(=O)C=C[C@]4(C)[C@@]3(Br)[C@@H](O)[C@@H](OC(=O)c3ccccc3)[C@@]21C (stereo partly drawn)
- Potency [1]: 84%
- Potency [2]: 0%

SMILES: CCC(=O)OCC(=O)[C@@]1(OC(=O)CC)[C@@H](C)C[C@H]2C3CCC4=CC(=O)C=C[C@]4(C)[C@@]3(Cl)[C@@H](O)[C@@H](O)[C@@]21C (stereo partly drawn)
- Skin thickness [15]: 13.92
- Systemic effect [16]: 0% and 13%
- Systemic effect [17]: 4% and 2%
- Potency [8]: 21%
- Potency [18]: 5%
- Potency [19]: 0%
- Potency [20]: 41%
- Systemic effect [11]: 5% and 14%
- Potency [21]: 67%
- ED100 [13]: 160 µg
- Potency [22]: 15.7%
- Potency [14]: 81%

SMILES: CCC(=O)OCC(=O)[C@@]1(OC(=O)CC)[C@@H](C)C[C@H]2C3CCC4=CC(=O)C=C[C@]4(C)[C@@]3(Br)[C@@H](O)[C@@H](O)[C@@]21C (stereo partly drawn)
- Systemic effect [3]: 7% and 15%
- Systemic effect [23]: 7% and 15%
- Potency [1]: 99%
- Potency [4]: 57%
- Systemic effect [24]: 7% and 12%
- Potency [2]: 22%
- Potency [5]: 91%
- Potency [8]: 17%
- Potency [9]: 17%
- Systemic effect [11]: 0% and 14%
- Potency [25]: 16%
- ED100 [13]: 325 µg
- Potency [14]: 86%

SMILES: CCC(=O)OCC(=O)[C@@]1(OC(=O)CC)[C@@H](C)C[C@H]2C3CCC4=CC(=O)C=C[C@]4(C)[C@@]3(F)[C@@H](O)[C@@H](OC(=O)CC)[C@@]21C (stereo partly drawn)
- Systemic effect [17]: 0%
- Potency [5]: 77%
- Potency [8]: 0%
- Potency [9]: 0%
- Potency [18]: 0%
- Potency [19]: 0%
- Potency [20]: 21%
- Systemic effect [11]: 4% and 0%
- Potency [21]: 50%
- Systemic effect [26]: 1% and 6%
- ED100 [13]: 400 µg
- Potency [14]: 69%

SMILES: CCC(=O)OCC(=O)[C@@]1(OC(=O)CC)[C@@H](C)C[C@H]2C3CCC4=CC(=O)C=C[C@]4(C)[C@@]3(Br)[C@@H](O)[C@@H](OC(=O)CC(C)C)[C@@]21C (stereo partly drawn)
- Potency [1]: 54%
- Potency [2]: 0%

SMILES: CCC(=O)OCC(=O)[C@@]1(OC(=O)CC)[C@@H](C)C[C@H]2C3CCC4=CC(=O)C=C[C@]4(C)[C@@]3(F)[C@@H](O)[C@@H](O)[C@@]21C (stereo partly drawn)
- Systemic effect [16]: 13% and 10%
- Systemic effect [17]: 9% and 1%
- Potency [8]: 19%
- Potency [18]: 11%
- Potency [19]: 7%
- Potency [20]: 46%
- Systemic effect [11]: 21% and 30%
- Potency [21]: 60%
- ED100 [13]: 140 µg
- Potency [14]: 82%

SMILES: CCC(=O)OCC(=O)[C@@]1(OC(=O)CC)[C@@H](C)C[C@H]2[C@@H]3CCC4=CC(=O)C=C[C@]4(C)[C@@]3(Cl)[C@@H](O)C[C@@]21C [BECLOMETHASONE DIPROPIONATE]
- Potency [27]: 60%
- Potency [28]: 12%
- Potency [29]: 52%
- Systemic effect [30]: 52% and 32%
- Skin thickness [31]: 8.12
- Potency [32]: 93%
- Potency [33]: 40%
- Systemic effect [34]: 67% and 36%
- Potency [35]: 78%
- ED100 [13]: 110 µg
- Potency [36]: 51%

SMILES: CCC(=O)OCC(=O)[C@@]1(OC(=O)CC)[C@@H](C)C[C@H]2[C@@H]3CCC4=CC(=O)C=C[C@]4(C)[C@@]3(F)[C@@H](O)C[C@@]21C [BETAMETHASONE DIPROPIONATE]
- Potency [27]: 59%
- Potency [28]: 27%
- Systemic effect [37]: 87% and 37%
- Potency [29]: 72%
- Potency [32]: 93%
- Potency [33]: 30%
- Potency [35]: 76%
- Systemic effect [38]: 30% and 12%
- Skin thickness [39]: 9.39
- ED100 [13]: 110 µg
- Potency [36]: 43%
